Data set [1] relates to Mus musculus. The data set is described as follows: Induction of NK-mediated antitumor immunity in ip dosed C57BL/6 mouse allografted with mouse Lewis lung carcinoma cells assessed as increase in NK cell infiltration in tumor by immunofluorescent staining based assay. As to conditions: dose microg/g 1.25-5.
Data set [2] has as its system Lewis lung carcinoma. The data set is described as follows: Antitumor activity against mouse Lewis lung carcinoma cells allografted in ip dosed C57BL/6 mouse assessed as reduction in tumor weight administered for 20 consecutive days. As to conditions: dose microg/g 1.25-5, time 20.0 day.
The target in data set [3] is Mothers against decapentaplegic homolog 2 (Homo sapiens) (UniProt Q15796). The data set is described as follows: Inhibition of TGF-beta induced SMAD2 phosphorylation in human A549 cells at 5 to 10 uM pretreated with compound for 2 hrs followed by TGF-beta stimulation by Western blot analysis. Conditions: dose microM 5-10, time 2.0 hrs. The class given is cell-based. The method in brief:
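A549 cells pre-treated 2 h at 5 and 10 μM, then stimulated with 1 ng/mL TGF-β for 30 min. Lysates probed by western blot for phospho-SMAD2, SMAD2, phospho-SMAD3 and SMAD3. GAPDH served as loading control.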
A general note: In western blotting, separated proteins are transferred to a membrane and probed.

Data set [4] has as its system Lewis lung carcinoma. Briefly: Antitumor activity against mouse Lewis lung carcinoma cells allografted in ip dosed C57BL/6 mouse assessed as reduction in tumor volume administered for 20 consecutive days. As to conditions: dose microg/g 1.25-5, time 20.0 day.
A short description of data set [5]: Solubility of the compound in water. The class given is physicochemical. Put shortly: (§1)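 Solubility of free base or HCl salt measured in pure water and in phosphate buffer pH 7.4 at room temperature, quantified by HPLC.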
Data set [6] concerns the target Mothers against decapentaplegic homolog 3 (Homo sapiens) (UniProt P84022). Conditions: NIH3T3.
For data set [7], the system named is A549. The data set is described as follows: Cytotoxicity against human A549 cells assessed as inhibition of cell growth by MTT assay. The class given is functional. Conditions: read-out: TD50 (the source's name). Put shortly: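 A549 cell growth measured by MTT assay. Value is the concentration giving 50% growth inhibition relative to controls, mean of three experiments.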
A general note: Tetrazolium dyes change colour on reduction, which living cells bring about.

Data set [8] can be described thus: Solubility of the compound in PBS buffer at pH 7.4. The class given is physicochemical. The method in brief: as §1

Values after ≈ are worked out from the molar mass of the structure shown. Active and inactive are the calls of the source. No cut-off for these calls is given here.

Sequence of Mothers against decapentaplegic homolog 2 (Homo sapiens) (Q15796 whole entry): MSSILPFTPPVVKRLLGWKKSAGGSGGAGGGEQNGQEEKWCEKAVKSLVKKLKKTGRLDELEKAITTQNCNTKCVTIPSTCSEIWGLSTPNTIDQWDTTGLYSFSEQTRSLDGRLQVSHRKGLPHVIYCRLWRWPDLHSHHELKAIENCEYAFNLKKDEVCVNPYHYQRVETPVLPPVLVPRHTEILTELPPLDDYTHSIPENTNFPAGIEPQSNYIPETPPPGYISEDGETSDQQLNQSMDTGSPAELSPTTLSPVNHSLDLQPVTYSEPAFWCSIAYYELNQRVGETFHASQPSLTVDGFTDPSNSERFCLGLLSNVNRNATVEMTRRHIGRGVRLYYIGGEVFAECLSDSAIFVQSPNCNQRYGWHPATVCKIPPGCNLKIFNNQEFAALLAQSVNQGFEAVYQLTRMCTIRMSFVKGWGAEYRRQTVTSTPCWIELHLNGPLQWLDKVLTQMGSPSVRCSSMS
Sequence of Mothers against decapentaplegic homolog 3 (Homo sapiens) (P84022 2-425 limits assumed): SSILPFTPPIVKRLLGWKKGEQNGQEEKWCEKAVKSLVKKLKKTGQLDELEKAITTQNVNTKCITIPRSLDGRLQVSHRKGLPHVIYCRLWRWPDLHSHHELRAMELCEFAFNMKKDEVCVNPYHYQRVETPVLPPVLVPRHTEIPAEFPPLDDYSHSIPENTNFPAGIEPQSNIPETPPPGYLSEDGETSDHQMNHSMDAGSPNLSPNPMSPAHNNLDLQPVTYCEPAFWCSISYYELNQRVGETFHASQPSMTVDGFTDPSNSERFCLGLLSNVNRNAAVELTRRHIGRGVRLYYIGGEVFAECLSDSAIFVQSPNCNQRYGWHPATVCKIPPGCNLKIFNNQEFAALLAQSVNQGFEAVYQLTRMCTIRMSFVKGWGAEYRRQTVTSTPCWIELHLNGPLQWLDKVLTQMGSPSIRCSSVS

With `Cc1nc(C)c(CN2CC/C(=C\c3c(-c4ccccc4)n(C)c4ncccc34)C2=O)nc1C` [listing 1 of 2 here], the Activity result in data set [1], in data set [2] and in data set [4] was “Dose-dependent effect” in each case. Moreover, the inhibition result in data set [3] was “inactive”.
In the case of `Cc1nc(C)c(CN2CC/C(=C\c3c(-c4ccccc4)n(C)c4ncccc34)C2=O)nc1C.Cl`, in data set [5] (water), the solubility is greater than 94000 µg/mL.
As for `COc1cc2c(cc1OC)CN(C(=O)/C=C/c1c(-c3ccccc3)n(C)c3ncccc13)CC2.Cl`, the ED50 in data set [6] amounted to 4.53 µM. For the same compound, the CC50 in data set [7] came to 18.7 µM. In addition, the solubility in data set [8] worked out at 6 µg/mL; in data set [5] it was 141 µg/mL.
`COc1ccc(CN2CC/C(=C\c3c(-c4ccccc4)n(C)c4ncccc34)C2=O)cc1OC`: the inhibition entry in data set [3] was “inactive”.
For the compound `Cc1nc(C)c(CN2CC/C(=C\c3c(-c4ccccc4)n(C)c4ncccc34)C2=O)nc1C` [listing 2 of 2 here], the CC50 in data set [7] was found to be 22 µM. Also, in data set [8], the solubility came to 14 µg/mL (≈ 32 µM).

As usually defined, the solubility is the concentration that dissolves in the medium under given conditions. Read a low solubility as little dissolved substance.

The record behind these values is ChEMBL document CHEMBL4665722, “Discovery of a novel selective water-soluble SMAD3 inhibitor as an antitumor agent” (Bioorg Med Chem Lett, 2020).
